From PubChem
Most compounds without a hit are left out; they make up all but 2.2% or so of the library.
CFTR F508del cor – CFTR F508del correction in bronchial cells; CFBE cells, YFP halide quenching; stimulated with forskolin plus potentiator P3; % fluorescence drop versus neutral controls; activity (quench increase), % at 7.58 µM; 0.36% of 350,000 active;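 active means mean added fluorescence quench of at least 8% versus neutral control, with both replicates also reaching 8%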;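 further: cells transiently co-express mutant CFTR-F508del with the halide-sensitive YFP; corrector assay measuring rescue of mutant channel to the surface after 24 h compound exposure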
S100A4 inh HTS – inhibitors of human S100A4 binding to myosin IIA peptide; P26447; S100A4/TAMRA-MyoIIA peptide fluorescence polarization; inhibition, % at 10.7 µM; 0.14% of 360,000 active;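 active means mean inhibition of at least 70% across replicates, with every replicate also reaching that level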
Target sequence (P26447 whole entry, looked up): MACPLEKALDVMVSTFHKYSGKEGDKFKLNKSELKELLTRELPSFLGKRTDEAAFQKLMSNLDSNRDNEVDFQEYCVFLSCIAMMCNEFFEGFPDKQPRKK
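Test system: S100A4 monomer protein. Medium: HEPES buffer with Ca2+, pH 7.2. Reagent: fluorescent myosin IIA peptide, 5 nM. Compound dosing: single-point compound testing. Timing: 5 min between mix addition and reading. Benchmarks: DMSO neutral and TFP positive wells.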
dFosB act – enhances mouse delta FosB homodimer DNA binding; P13346; purified delta FosB, TAMRA-CDK5 oligo fluorescence polarization; percent of positive-control signal above neutral wells; activation, % at 25 µM; 0.99% of 340,000 active; AID 493131;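 active means mean activation above about 17%, with every replicate also reaching it, limit read from the data, passing the limit was not always enough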
Target sequence (P13346 whole entry, looked up): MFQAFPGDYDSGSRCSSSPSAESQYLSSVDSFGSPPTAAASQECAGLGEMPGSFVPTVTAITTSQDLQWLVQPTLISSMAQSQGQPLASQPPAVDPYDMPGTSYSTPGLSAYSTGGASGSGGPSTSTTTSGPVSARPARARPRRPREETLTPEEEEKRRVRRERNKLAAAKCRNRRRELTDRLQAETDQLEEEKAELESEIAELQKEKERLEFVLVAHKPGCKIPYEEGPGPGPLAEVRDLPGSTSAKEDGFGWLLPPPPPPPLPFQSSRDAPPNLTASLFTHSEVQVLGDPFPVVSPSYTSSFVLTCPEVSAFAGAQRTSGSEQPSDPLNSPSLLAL
FGF22 binding-1 – FGF22 (human) thermal shift binding; Q9HCT0; recombinant FGF22 thermal shift, SYPRO orange fluorescence; percent of sucrose octasulfate shift, DMSO zero; activity (Tm shift, normalised), % at 9.99 µM; 1.5% of 340,000 active;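 active means mean Tm shift, scaled 0 neutral to 100 positive control, at about 1.3% or above, every replicate too, limit read from the data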
Target sequence (Q9HCT0 whole entry, looked up): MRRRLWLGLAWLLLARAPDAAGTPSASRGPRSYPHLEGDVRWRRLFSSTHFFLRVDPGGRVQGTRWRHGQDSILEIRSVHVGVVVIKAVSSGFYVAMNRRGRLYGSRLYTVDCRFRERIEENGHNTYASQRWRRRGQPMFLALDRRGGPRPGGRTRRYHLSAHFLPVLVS
FGF22 binding-2 – FGF22 (human) binding in thermal shift; shares compounds with FGF22 binding-1; recombinant FGF22 thermal shift, SYPRO orange fluorescence; thermal shift activity, °C (ΔTm) at 38 µM; 2% of 1,000 active; AID 720646;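 active means fitted rise in melting shift crosses a set limit at or below the top valid dose tested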
FGF22 TSA DP – binds human FGF22 shifting its melting temperature. 50 tested, under 10 active. shares compounds with FGF22 binding-1. Thermal shift assay, SYPRO orange, melting temperature shift. Tm shift (activity), % at 38 µM;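 active means compounds whose fitted dose curve of melting temperature shift rises past a set threshold within the tested doses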
TSA no protein – shows thermal shift signal without protein, FGF22 counter-screen. shares compounds with FGF22 binding-1. compound-only SYPRO orange thermal shift counter-screen, no protein. AC50, µM (series often up to 38 µM). 2% of 1,000 active. AID 743019;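 active means rising signal whose fitted curve reaches the 0.54 level within the top valid dose, showing a melting point, actives reach about 13 µM in these data; inactive means the rest, including activity in the opposite direction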; further: value is where the raw curve crosses a fixed level and not half-maximal
An asterisk follows results filed as active; i = inactive; . = no result shown; [ ] = remark or other dose.

SMILES	CFTR F508del cor	S100A4 inh HTS	dFosB act	FGF22 binding-1	FGF22 binding-2	TSA no protein	others
Oc1c(CN2CCN(c3ccccn3)CC2)cc(Cl)c2cccnc12	.	.	9	.	.	.
CCS(=O)(=O)N1CC(=O)N2[C@@H](CO)[C@H](c3ccc(-c4ccccc4F)cc3)[C@@H]2C1	-1	-3	.	1	.	.
COc1ccccc1NS(=O)(=O)c1cc(C(=O)Nc2ccc(S(=O)(=O)Nc3onc(C)c3C)cc2)ccc1C	2	5	-4	1.8*	0.23	i
O=C(COC(=O)CCCOc1ccc(Cl)cc1Cl)NCc1ccccc1	3	-2	-15	32*	0.28	i
Cc1cccc(OC(C)C(=O)Nc2ccc3c(c2)OCCO3)c1 (configuration not stated)	-4	7	-2	2.1*	-0.029	i
COc1ccc(-c2cn(CC[C@H]3CC[C@H](NC(=O)Nc4ccc(F)cc4)[C@@H](CO)O3)nn2)cc1	1	-21	.	1.5*	0.056[42 µM]	i
Cc1noc(NC(=O)c2cccc(Cl)c2Cl)c1C#N	2	3	-6	1.3*	-0.1	i
COc1ccc(NC(=O)COC(=O)Cc2c[nH]c3ccccc23)cc1Cl	-2	-3	0	1.7*	-0.2	i
COCC(=O)N(C)C[C@@H]1Oc2cc(C#C[C@H](C)O)ccc2S(=O)(=O)N([C@@H](C)CO)C[C@H]1C	-1	3	.	36*	0.021[42 µM]	i
CN(NC1OC(=O)c2ccccc21)c1ncc(C(F)(F)F)cc1Cl (configuration not stated)	1	-5	-4	28*	0.003	i
Clc1ccccc1CSc1nnc(-c2ccncc2)o1	.	.	-3	.	.	.
C[C@H](CO)N1C[C@H](C)[C@H](CN(C)CC2CCOCC2)Oc2ncc(C#Cc3ccccc3)cc2C1=O	3	4	.	0	.	.
C[C@H](CO)N1C[C@H](C)[C@@H](CN(C)Cc2ccc(Cl)c(Cl)c2)Oc2ccc(NC(=O)C3CCCCC3)cc2CC1=O	4	-20	.	-1	.	.
COC(=O)c1ccccc1NC(=O)Cn1cnc2c1c(=O)n(C)c(=O)n2C	-1	0	-4	0	.	.
COc1ccc(NC(=O)Nc2ccc3c(c2)CC(=O)N([C@@H](C)CO)C[C@@H](C)[C@@H](CN(C)Cc2ccncc2)O3)cc1	0	-53	.	0	.	.
O=C(NCc1cccnc1)c1cc(C2CCCCN2C(=O)OCc2ccccc2)on1 (configuration not stated)	-4	3	.	0	.	.
COc1nc(-c2ccc(Cl)cc2)nnc1C	-3	3	-4	1.4*	-0.009	i
O=C(O)C1CSC(c2ccc(O)c([N+](=O)[O-])c2)N1 (configuration not stated)	-1	0	-4	0	.	.
O=C(Nc1cccnc1)c1ccc(NS(=O)(=O)c2cccc([N+](=O)[O-])c2)cc1	0	1	-1	1.8*	-0.14	i
COc1ccc(NC(=O)Nc2cccc3c2O[C@H](CN(C)Cc2ccccc2)[C@@H](C)CN([C@H](C)CO)C3=O)cc1	0	8	.	0	.	.
COc1ccc2c(CC(=O)NNC(=O)c3ccc(O)cc3)coc2c1	-2	-3	-1	1.6*	-0.38	i
CC(=O)C1=C(O)C(=O)N(c2ccc(S(=O)(=O)Nc3nccs3)cc2)C1c1ccc(F)cc1 (configuration not stated)	4	-1	-4	1.7*	-0.031	i
Cc1ccc(S(=O)(=O)N(C)C[C@H]2Oc3ccc(NC(=O)Nc4ccccc4)cc3C(=O)N([C@@H](C)CO)C[C@@H]2C)cc1	2	0	.	0	.	.
COc1ccc(-c2ccc3n(c2=O)C[C@H]2[C@H](CO)[C@@H](C(=O)N(C)C)[C@@H]3N2Cc2ccncc2)cc1	0	-46	.	0	.	.
C[C@@H]1CCCCO[C@@H](CN(C)C(=O)NC2CCCCC2)[C@@H](C)CN([C@H](C)CO)C(=O)c2cc(NC(=O)c3ccccc3)ccc2O1	2	.	.	0	.	.
SMILES	CFTR F508del cor	S100A4 inh HTS	dFosB act	FGF22 binding-1	FGF22 binding-2	TSA no protein	others
COc1cccc(CN2C[C@@H](C)[C@H](OC)CN(C)C(=O)c3ccc(NS(=O)(=O)c4cn(C)cn4)cc3OC[C@H]2C)c1	1	.	.	.	.	.
Cn1cnc(S(=O)(=O)N2C[C@@H](O)COC[C@@H]3O[C@H](CC(=O)NC4Cc5ccccc5C4)CC[C@H]32)c1	0	1	.	0	.	.
O=C(C[C@H]1CC[C@H]2[C@@H](COC[C@H](O)CN2Cc2ccccc2F)O1)NC1CCC1	0	0	.	0	.	.
Cc1ccc(S(=O)(=O)NCc2cccnc2)cc1C	-2	-3	2	3.2*	0.12	i
COC(=O)CN1C(=S)N(c2ccc(F)cc2)C(=O)C1CC(=O)Nc1ccccc1 (configuration not stated)	-5	-19	-11	1.6*	0.007	i
OC[C@H]1[C@@H](c2ccc(-c3cccnc3)cc2)[C@H]2CN(Cc3ccccn3)CCCCN21	2	1	.	1.7*	-0.064	i
O=C(Nc1ccc(Cl)cc1)N[C@@H]1CC[C@@H](CCNS(=O)(=O)c2ccccc2F)O[C@H]1CO	-2	-36	.	1.6*	0.11[42 µM]	i	FGF22 TSA DP=0
NS(=O)(=O)c1cccc(NC(=O)c2cc3ccccc3o2)c1	0	0	-8	0	.	.
N#C[C@H]1[C@H](c2ccccc2-c2ccccc2F)[C@@H](CO)N1C(=O)C1CCC1	-2	20	.	1.4*	0.14[42 µM]	i
Cc1cc(C)cc(NC(=O)CN2C(=O)NC(Cc3c[nH]c4ccccc34)C2=O)c1 (configuration not stated)	1	-1	-10	1.6*	.	i
CC(C)CCSc1nc2c(c(=O)[nH]c(=O)n2C)n1CCCc1ccccc1	1	-2	-9	0	.	.
O=C(CNC(=O)c1ccc(S(=O)(=O)N2CCCC2)cc1)N/N=C/c1ccc(F)cc1	4	-6	-3	1.4*	-0.03	i
CO[C@@H]1CN(C)C(=O)c2cc(NC(=O)NC(C)C)ccc2OC[C@H](C)N(Cc2cncnc2)C[C@H]1C	-2	.	.	.	.	.
CNC[C@H]1OCCCC[C@@H](C)Oc2ccc(NC(=O)Nc3ccc(C(F)(F)F)cc3)cc2C(=O)N([C@H](C)CO)C[C@@H]1C	3	-2	.	7.0*	0.073[42 µM]	i
C[C@H](CO)N1C[C@H](C)[C@@H](CN(C)Cc2ccc(C(=O)O)cc2)Oc2cc(/C=C/c3ccccc3)ccc2S1(=O)=O	0	18	.	23*	0.099[42 µM]	i
Cn1c(=O)c2c(-c3ccccc3)n(-c3cc(Cl)c([N+](=O)[O-])cc3O)cc2n(C)c1=O	2	2	.	1.6*	.	i
